Test [1] concerns the target Autotaxin (Homo sapiens) (UniProt Q13822). Put plainly: Inhibition of human NPP2 expressed in COS7 cells assessed as production of p-nitrophenol using pnp-TMP as the substrate at 100 uM after 15 mins […]. The test is classed as cell-based. The settings on record: COS-7. A digest of the protocol: (§1)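 Human NPP1, NPP2 (membrane lysate or conditioned medium for the secreted form) or NPP3 from transfected COS-7 cells, preincubated 3 min at 37 °C in 50 mM Tris pH 8.5 buffer with CaCl2, NaCl and KCl. Substrate and inhibitor both at 100 μM final. pnp-TMP: p-nitrophenol read at 405 nm at 15 min. ATP or Ap5A: stopped at 30 min with perchloric acid, then HPLC. Results as % residual activity versus control; three to six experiments in triplicate.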

The target of test [2] is T1, Ectonucleoside triphosphate diphosphohydrolase 1 (Homo sapiens) (UniProt P49961).
T1 sequence (whole entry): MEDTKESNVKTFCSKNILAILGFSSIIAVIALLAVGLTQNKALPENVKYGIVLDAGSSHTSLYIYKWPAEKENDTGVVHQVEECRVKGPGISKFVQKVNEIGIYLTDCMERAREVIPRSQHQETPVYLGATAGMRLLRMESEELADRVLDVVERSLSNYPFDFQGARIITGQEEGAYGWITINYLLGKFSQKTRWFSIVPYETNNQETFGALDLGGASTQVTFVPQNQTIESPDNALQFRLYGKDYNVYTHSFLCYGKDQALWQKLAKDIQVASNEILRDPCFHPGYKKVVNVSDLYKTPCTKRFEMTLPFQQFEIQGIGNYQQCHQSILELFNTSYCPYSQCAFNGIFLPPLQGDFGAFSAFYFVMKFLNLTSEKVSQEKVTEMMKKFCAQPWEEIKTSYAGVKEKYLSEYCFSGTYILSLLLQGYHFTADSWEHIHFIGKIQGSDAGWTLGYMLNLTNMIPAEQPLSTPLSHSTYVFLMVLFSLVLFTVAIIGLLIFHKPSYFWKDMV
Put plainly: Activity of human NTPDase1 expressed in COS7 cells assessed as amount of inorganic phosphate released using ATP as the substrate at 100 uM after 15 mins by malachite green reagent method. The settings on record: COS-7. Format: cell-based. A digest of the protocol: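 Crude membrane-enriched protein extract of transiently transfected COS-7 cells, preincubated 3 min at 37 °C in Tris-Ringer buffer pH 7.3. Reaction started with 100 μM ATP, or with the analogue alone at 100 μM to test it as substrate. Stopped after 15 min with malachite green reagent; released Pi read at 630 nm. Mean ± SD, n = 3.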

The target of test [3] is 5'-nucleotidase (Homo sapiens) (UniProt P21589). Nature of the test: Inhibition of human Ecto-5'-nucleotidase expressed in COS7 cells assessed as amount of inorganic phosphate released using AMP as the substrate at 100 uM after 15 mins by malachite green reagent method. The following applies: COS-7.
Test [4] concerns the target T2, Ectonucleotide pyrophosphatase/phosphodiesterase family member 3 (Homo sapiens) (UniProt O14638).
T2 sequence (whole entry): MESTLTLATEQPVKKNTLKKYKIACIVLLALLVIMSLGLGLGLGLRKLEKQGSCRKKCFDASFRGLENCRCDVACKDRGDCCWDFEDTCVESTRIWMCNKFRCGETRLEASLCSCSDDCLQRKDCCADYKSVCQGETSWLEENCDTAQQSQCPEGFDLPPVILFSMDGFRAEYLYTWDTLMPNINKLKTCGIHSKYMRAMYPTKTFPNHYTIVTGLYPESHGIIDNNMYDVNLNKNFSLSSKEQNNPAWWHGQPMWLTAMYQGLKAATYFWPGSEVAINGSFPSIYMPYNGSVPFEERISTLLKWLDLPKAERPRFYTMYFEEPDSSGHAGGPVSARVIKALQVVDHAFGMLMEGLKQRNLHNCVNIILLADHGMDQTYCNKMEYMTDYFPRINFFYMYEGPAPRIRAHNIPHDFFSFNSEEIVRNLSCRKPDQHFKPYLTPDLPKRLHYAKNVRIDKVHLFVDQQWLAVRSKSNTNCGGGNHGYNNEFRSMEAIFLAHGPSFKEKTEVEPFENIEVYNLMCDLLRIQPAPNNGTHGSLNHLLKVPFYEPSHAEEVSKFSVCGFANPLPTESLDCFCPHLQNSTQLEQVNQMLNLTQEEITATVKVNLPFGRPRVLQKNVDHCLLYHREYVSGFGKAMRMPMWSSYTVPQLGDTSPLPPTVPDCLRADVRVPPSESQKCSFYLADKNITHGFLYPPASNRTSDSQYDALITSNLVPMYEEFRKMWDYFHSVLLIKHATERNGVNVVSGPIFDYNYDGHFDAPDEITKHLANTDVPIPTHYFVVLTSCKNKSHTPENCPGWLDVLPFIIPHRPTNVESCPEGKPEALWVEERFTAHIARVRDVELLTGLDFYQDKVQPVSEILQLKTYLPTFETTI
Nature of the test: Activity of human NPP3 expressed in COS7 cells assessed as production of p-nitrophenol using Ap5A as the substrate at 100 uM after 30 mins by malachite green reagent method. Format: cell-based. The following applies: COS-7.

Test [5] addresses Autotaxin (Homo sapiens) (UniProt Q13822). Put plainly: Inhibition of human secreted NPP2 expressed in COS7 cells assessed as production of p-nitrophenol using pnp-TMP as the substrate at 100 uM after 15 mins by malachite green reagent method. The settings on record: COS-7. The test is classed as cell-based. A digest of the protocol: as §1
In test [6] the target is P2Y purinoceptor 1 (Homo sapiens, UniProt P47900). Nature of the test: Ratio EC50 for ATP to compound for GFP tagged-human P2Y1 receptor expressed in human 1321N1 cells assessed as elevation in calcium level after 30 mins by fluorescence spectrophotometric analysis. The test is classed as functional, cell-based.
Test [7] has as its target T2, Ectonucleotide pyrophosphatase/phosphodiesterase family member 3 (Homo sapiens). Nature of the test: Inhibition of human NPP3 expressed in COS7 cells assessed as production of p-nitrophenol using pnp-TMP as the substrate at 100 uM after 15 mins by malachite green reagent method. The settings on record: COS-7. The test is classed as cell-based. A digest of the protocol:
as §1

For test [8] the target is unchanged. Nature of the test: Inhibition of human NPP3 expressed in COS7 cells assessed as production of p-nitrophenol using Ap5A as the substrate at 100 uM after 30 mins […]. The test is classed as cell-based. The following applies: COS-7.

The source made the active and inactive calls. The calls are words filed in the database; no cut-off is given here. Bounds are passed on as bounds.

Sequence of 5'-nucleotidase (Homo sapiens) (P21589 whole entry): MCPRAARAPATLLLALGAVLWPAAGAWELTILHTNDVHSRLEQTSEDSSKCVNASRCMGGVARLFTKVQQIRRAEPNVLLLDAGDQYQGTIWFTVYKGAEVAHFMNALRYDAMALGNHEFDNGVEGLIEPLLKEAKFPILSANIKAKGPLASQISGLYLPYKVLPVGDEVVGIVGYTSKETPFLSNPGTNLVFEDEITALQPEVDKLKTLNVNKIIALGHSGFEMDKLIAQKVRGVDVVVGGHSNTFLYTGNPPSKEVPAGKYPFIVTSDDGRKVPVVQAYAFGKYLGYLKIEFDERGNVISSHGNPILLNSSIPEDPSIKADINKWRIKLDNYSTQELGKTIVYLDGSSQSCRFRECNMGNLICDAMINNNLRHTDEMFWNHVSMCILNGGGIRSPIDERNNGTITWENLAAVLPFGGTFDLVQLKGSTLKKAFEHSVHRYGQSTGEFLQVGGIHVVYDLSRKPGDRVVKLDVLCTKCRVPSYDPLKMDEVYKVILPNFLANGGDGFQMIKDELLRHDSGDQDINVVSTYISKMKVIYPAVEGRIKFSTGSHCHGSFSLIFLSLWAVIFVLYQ
Sequence of P2Y purinoceptor 1 (P47900 whole entry): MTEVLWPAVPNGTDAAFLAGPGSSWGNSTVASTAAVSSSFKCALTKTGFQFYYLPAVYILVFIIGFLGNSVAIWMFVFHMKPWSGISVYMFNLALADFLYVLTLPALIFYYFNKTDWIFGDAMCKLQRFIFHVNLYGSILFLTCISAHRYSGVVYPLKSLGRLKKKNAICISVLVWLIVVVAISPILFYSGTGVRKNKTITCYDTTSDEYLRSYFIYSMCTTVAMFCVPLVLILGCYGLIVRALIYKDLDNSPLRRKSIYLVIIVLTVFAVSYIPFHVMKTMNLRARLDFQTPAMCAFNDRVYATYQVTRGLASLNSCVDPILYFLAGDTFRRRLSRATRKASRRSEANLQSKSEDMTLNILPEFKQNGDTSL

What is called inhibition is the share of the control response that was lost under treatment. As to `Nc1ncnc2c1ncn2[C@H]1C[C@H](O)[C@@H](COP(=O)(O)CP(=O)(O)OP(=O)(O)CP(=O)(O)OC[C@H]2O[C@@H](n3cnc4c(N)ncnc43)C[C@@H]2O)O1`, the inhibition in test [1] is 95%; in test [3] it was 80%; in test [5] it was 60%; in test [7], 30%; in test [8], 10%. Further, the Activity in test [2] was 1.1%; in test [4], 5.5%. In addition, the Ratio EC50 in test [6] amounted to 200.
For `BP(=O)(OP(=O)(O)CP(=O)(O)OC[C@H]1O[C@@H](n2cnc3c(N)ncnc32)[C@H](O)[C@@H]1O)OP(=O)(O)CP(=O)(O)OC[C@H]1O[C@@H](n2cnc3c(N)ncnc32)[C@H](O)[C@@H]1O`, the inhibition in test [1] is 95%; in test [5], 60%; in test [7], 30%; in test [8] it was 10%. For the same compound, the results for the Activity in test [2] and in test [4] were 0.5% and 12%, respectively. In test [3], the inhibition result is “inactive”. Also, in test [6], the Ratio EC50 is 2.
As for `BP(=O)(OP(=O)(O)CP(=O)(O)OC[C@H]1O[C@@H](n2cnc3c(N)ncnc32)C[C@@H]1O)OP(=O)(O)CP(=O)(O)OC[C@H]1O[C@@H](n2cnc3c(N)ncnc32)C[C@@H]1O`, the inhibition in test [1] was found to be 95%; in test [5], 60%; in test [7], 30%; in test [8] it was 10%. For the same compound, the inhibition result in test [3] is “inactive”. Moreover, the Activity in test [4] is 5.5%. The Ratio EC50 in test [6] was above 200.
On to `Nc1ncnc2c1ncn2[C@@H]1O[C@H](COP(=O)(O)CP(=O)(O)OP(=O)(O)CP(=O)(O)OC[C@H]2O[C@@H](n3cnc4c(N)ncnc43)[C@H](O)[C@@H]2O)[C@@H](O)[C@H]1O`, for which the inhibition in test [1] turned out to be 95%; in test [3], 90%; in test [5], 60%; in test [7] it was 30%; in test [8] it was 10%. For the same compound, the values for the Activity in test [2] and in test [4] were 1.5% and 11%, respectively. In test [6], the Ratio EC50 was determined as 60.
